According to ChEMBL document CHEMBL1128308, “Synthesis and antiinflammatory activity of certain 5,6,7,8-tetrahydroquinolines and related compounds” (J Med Chem, 1995):

Key:
[1] = target: T1, Polyunsaturated fatty acid 5-lipoxygenase (Rattus norvegicus) (UniProt P12527); test: Inhibition of 5-lipoxygenase pathway in rat polymorphonuclear assay, by ability to inhibit formation of LTB4 AT 10 uM
T1 sequence (whole entry): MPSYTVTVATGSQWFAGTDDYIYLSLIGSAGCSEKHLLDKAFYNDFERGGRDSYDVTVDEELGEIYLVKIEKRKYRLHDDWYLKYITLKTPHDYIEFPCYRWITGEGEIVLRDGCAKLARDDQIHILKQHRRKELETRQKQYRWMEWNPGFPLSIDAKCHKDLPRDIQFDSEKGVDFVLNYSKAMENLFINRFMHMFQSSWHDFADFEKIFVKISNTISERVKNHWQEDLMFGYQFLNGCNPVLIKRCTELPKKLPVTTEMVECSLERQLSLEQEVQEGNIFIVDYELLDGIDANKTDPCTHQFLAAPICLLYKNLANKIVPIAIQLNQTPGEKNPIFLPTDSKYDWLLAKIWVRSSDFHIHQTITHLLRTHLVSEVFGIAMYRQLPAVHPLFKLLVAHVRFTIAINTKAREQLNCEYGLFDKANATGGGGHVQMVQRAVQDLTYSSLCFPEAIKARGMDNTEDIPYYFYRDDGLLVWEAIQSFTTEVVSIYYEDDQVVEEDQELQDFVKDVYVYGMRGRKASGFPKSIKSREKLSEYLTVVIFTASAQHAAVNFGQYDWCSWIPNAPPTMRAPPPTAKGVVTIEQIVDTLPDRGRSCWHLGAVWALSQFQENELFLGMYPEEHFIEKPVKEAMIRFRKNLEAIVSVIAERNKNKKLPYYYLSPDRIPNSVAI

Rattus norvegicus [2] = test: Antiinflammatory activity by rat Carrageenan edema assay at 50 mg/kg peroral administration (3h edema).; type: functional; conditions: route oral
Procedure, shortened: (§1)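 Groups of six male Sprague-Dawley rats (150-165 g) were dosed po in 0.5% methyl cellulose. One hour later, 0.1 mL of 1% carrageenan was injected subplantar into the right hind paw. Edema was taken as the 3 h paw volume minus the zero-time volume and expressed as percent change versus vehicle; screening dose was 50 mg/kg po.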

Rattus norvegicus [3] = test: Antiinflammatory activity by rat adjuvant arthritis assay at 30 mg/kg peroral administration (uninjected paw at day 16).; conditions: route oral
[4] = target: T1, Polyunsaturated fatty acid 5-lipoxygenase (Rattus norvegicus); test: Inhibition of 5-lipoxygenase pathway in rat polymorphonuclear assay (inhibition of 5-HETE formation)
Procedure, shortened: (§2)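 Rat polymorphonuclear leucocytes at 10^7 cells/mL in HBSS (Mg2+, Ca2+, 10 mM cysteine) were preincubated with compound, added in DMSO, for 10 min at 37 °C with shaking. Radiolabeled eicosanoids (5-HETE for the 5-LO pathway, TXB2 for the CO pathway) were separated by HPLC and detected with an in-line radioactivity detector. Results are given as percent change at 10 µM or 50 µM.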

[5] = target: T1, Polyunsaturated fatty acid 5-lipoxygenase (Rattus norvegicus)
[6] = target: T1, Polyunsaturated fatty acid 5-lipoxygenase (Rattus norvegicus); remark: listed apart in the source
Rattus norvegicus [7] = species on record: Rattus norvegicus; test: Anti-inflammatory activity by rat acute gastric irritation assay, activity is expressed as Ulcerogenic dose (UD50).; type: functional, Stomach
Procedure, shortened: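 Male Sprague-Dawley rats (190-220 g) were fasted for 18 h, then given compound in 0.5% Tween 80 by gastric intubation at 1 mL/100 g, with groups of 8 scored blind. At 4 h, gastric irritation was scored 0-3: 0 none, 1 redness, 2 ≤5 lesions, 3 >5 lesions. The ulcerogenic dose is the dose at which 50% of rats had at least one lesion.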

Rattus norvegicus [8] = species on record: Rattus norvegicus; test: Anti-inflammatory activity by rat adjuvant Arthritis assay..
[9] = target: T1, Polyunsaturated fatty acid 5-lipoxygenase (Rattus norvegicus); test: 5-lipoxygenase Inhibitory activity against rat polymorphonuclear leucocytes using 5-HETE; procedure, shortened: as §2
[10] = target: Cyclooxygenase (Rattus norvegicus) (UniProt P35355+Q63921)
[11] = target: T1, Polyunsaturated fatty acid 5-lipoxygenase (Rattus norvegicus); remark: listed apart in the source
[12] = target: T1, Polyunsaturated fatty acid 5-lipoxygenase (Rattus norvegicus); test: Inhibition of 5-lipoxygenase pathway was evaluated in rat polymorphonuclear assay by compound (50 uM) ability to inhibit formation of 5-HETE; procedure, shortened: as §2
Rattus norvegicus [13] = test: Anti-inflammatory activity by rat carrageenan edema assay. (3h edema).; type: functional; procedure, shortened: as §1

Row | Change [1] | Change [4] | Compound | Change (Rattus norvegicus [2]) | Change (Rattus norvegicus [3]) | also measured
1 | -4% | -29% | Cc1cc2c(nc1C(O)c1ccccc1)CCCCC2 (stereo unspecified) | -45% | -45% | 
2 | -48% | -49% | Cc1ccc([C@H](O)[C@@H]2CCCc3cc(C)cnc32)cc1 | -33% | 49% | 
3 | -11% |  | Cc1cccc(C(=O)C2CCCc3cccnc32)c1 (stereo unspecified) | -6% | -16% | Change [9]: 23%
4 | -34% |  | Cc1ccc(C(=O)C2CCCc3c(C)ccnc32)cc1 (stereo unspecified) | -12% | 19% | Change [9]: -41%
5 | 2% |  | Cc1ccc(S(=O)(=O)NC2CCCc3cc(C)cnc32)cc1 (stereo unspecified) | -33% | 77% | Change [9]: -16%
6 | -11% | -27% | Cc1ccc([C@@H](O)[C@@H]2CCCc3cc(C)cnc32)cc1 | -15% | -3% | 
7 | 13% | 50% | Cc1cnc2c(c1)CCCC2[S+]([O-])c1ccccc1 (stereo unspecified) | -25% | 13% | 
8 | 6% | 0% | Cc1cnc2c(c1)CCCC2S(=O)(=O)c1ccccc1 (stereo unspecified) | -22% | -2% | 
9 | -37% | -37% | Cc1ccc([C@@H](O)[C@@H]2CCCCc3cccnc32)cc1 | -33% | -42% | 
10 | -39% |  | Cc1cnc2c(c1)CCCC2Sc1ccccc1 (stereo unspecified) | -21% | -27% | Change [9]: -50%
11 | -37% | -31% | Cc1ccc([C@H](O)[C@@H]2CCCCc3cccnc32)cc1 | -26% | -32% | 
12 | 8% | 27% | Cc1ccc([C@@H](O)[C@H]2c3ncc(C)cc3CCC2(C)C)cc1 | -19% | -39% | 

Second part, the compound before the results:

Row | Compound | Change [1] | Change [4] | Change (Rattus norvegicus [2]) | Change (Rattus norvegicus [3]) | also measured
13 | Cc1ccc(C(O)Cc2ccc3c(n2)CCCCC3)cc1 (stereo unspecified) | -29% | -14% | -41% | 28% | 
14 | CC(C)Cc1ccc(C(C)C(=O)O)cc1 (stereo unspecified) [IBUPROFEN] |  |  |  |  | IC50 [5]: > 50 µM; IC50 [6]: > 50 µM; UD50 (Rattus norvegicus [7]): 42 mg/kg; ED50 (Rattus norvegicus [8]): 95 mg/kg
15 | Cc1ccnc2c1CCC/C2=C/c1ccnc2ccccc12 | -23% |  | -36% | -38% | Change [9]: -5%
16 | Cc1ccc(C(O)c2ccc3c(n2)CCCCC3)cc1 (stereo unspecified) | -25% | -28% | -26% | -33% | 
17 | CC(c1cc2ccccc2s1)N(O)C(N)=O (stereo unspecified) |  |  |  |  | IC50 [6]: 0.4 µM; IC50 [10]: 16 µM; IC50 [11]: 0.3 µM
18 | COc1cc(/C=C2\CCCc3cc4ccccc4nc32)ccc1OC(C)=O |  |  | -39% | 14% | Change [12]: -100%
19 | Cc1ccnc2c1CCC/C2=C\c1ccncc1 | -4% |  | -15% | 3% | Change [9]: 9%
20 | COc1ccc2cc([C@H](C)C(=O)O)ccc2c1 |  |  |  |  | IC50 [6]: > 100 µM; IC50 [10]: 0.1 µM; IC50 [11]: > 100 µM
21 | Cc1cc2c(nc1C(O)c1cccnc1)CCCCC2 (stereo unspecified) | 9% | -5% | -14% | 18% | 
22 | Cc1cc2c(nc1C(O)c1cccs1)CCCCC2 (stereo unspecified) | 34% | 37% | -9.5% | -6% | 
23 | Cc1ccnc2c1CCC/C2=C/c1ccncc1 | -25% |  | -17% | -49% | Change [9]: -17%
24 | Cc1ccc(C(=O)c2nc3c(cc2C)CCCCC3)cc1 | -52% | -49% | -59% | -26% | 
25 | Cc1ccc(C(N)c2nc3c(cc2C)CCCCC3)cc1 (stereo unspecified) | -29% | -23% | -10% | -3% | 
26 | Cc1ccc(C(O)c2nc3c(cc2C)CCC3)cc1 (stereo unspecified) | -43% | -45% | -3.5% | -2% | 
27 | C/C(=C1/CCCc2c(C)ccnc21)c1ccc(C)cc1 | -18% |  | -15% | 0% | Change [9]: 1%
28 | NC1=NN(c2cccc(C(F)(F)F)c2)CC1 [BW-755C] |  |  |  |  | ED50 (Rattus norvegicus [13]): 72 mg/kg; IC50 [6]: 11 µM; IC50 [11]: 10 µM; ED50 (Rattus norvegicus [8]): 38 mg/kg
29 | Cc1ccc(/C=C2\c3ncc(C)cc3CCC2(C)C)cc1 | 86% |  | -48% | 8% | Change [9]: 97%
30 | C/C(=C1\CCCc2c(C)ccnc21)c1ccc(C)cc1 | -22% |  | -15% | -14% | Change [9]: 7%
31 | Cc1cc2c(nc1C(O)c1ccc(C(F)(F)F)cc1)CCCCC2 (stereo unspecified) | 40% | 5% | -24% | -18% | 
32 | Cc1ccc(C(C)(O)c2nc3c(cc2C)CCCCC3)cc1 (stereo unspecified) | -13% | -14% | 2.5% | -4% | 
33 | Cc1cc2c(nc1C(O)c1cccc(Cl)c1)CCCCC2 (stereo unspecified) | -51% | -42% | -28% | 30% | 
34 | COC(c1ccc(C)cc1)c1nc2c(cc1C)CCCCC2 (stereo unspecified) | -12% | -10% | -9.5% | -26% | 
35 | COc1cc(/C=C2\CCCc3c(C)ccnc32)ccc1OC(C)=O |  |  | -45% | 23% | Change [12]: -100%
36 | Cc1ccc(Cc2nc3c(cc2C)CCCCC3)cc1 | -57% | -37% | -26% |  | 
37 | Cc1ccc(C(=O)C2CCCc3c(C)ccnc32)cc1C (stereo unspecified) | -53% |  | -25% | -28% | Change [9]: -50%
38 | COc1cc(/C=C2\CCCc3cc(C)cnc32)ccc1O |  |  | -36% | -1% | 
39 | Cc1ccc(C(O)c2nc3c(cc2C)CCCC3)cc1 (stereo unspecified) | -23% | -44% | -12.5% | -34% | 
40 | Cc1ccc(/C=C2\CCCc3cc(C)cnc32)cc1 |  |  | -47% | 17% | Change [12]: -28%
41 | COc1cccc(C(O)c2nc3c(cc2C)CCCCC3)c1 (stereo unspecified) | -50% | -34% | -28% | -14% | 
